Active and inactive are the calls of the source.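 The calls were made as follows, unless noted: active = fluorescence slope after compound addition differing from the mean of all tested samples at 99.7% confidence, mostly higher but some lower; inactive = the rest.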
Experiments:
[1] = inhibitors of TNFa-induced NFkB p65 translocation, primary screen, imaging, HUVEC, MLSMR starter and 10KST1 sets (AID 438;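 active = inhibition above 20% together with a positive visual image hit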;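 also: compound added about 3h40 before a 20 min TNFalpha stimulation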;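 as to inhibition: signal is the nuclear over cytoplasmic p65 intensity ratio per well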); conditions: HUVEC TNFa-induced p65 nuclear translocation; cell count: measured here: nuclei count (cytotoxicity indicator), at 2.08 µM; inhibition: at 2 µM, stronger effect = higher value, 0% TNFa-plus-vehicle, 100% no-TNFa wells
[2] = inhibitors of mutant huntingtin aggregation, primary screen, imaging, exon1htt(103Q)mCFP cells, high-content imaging (AID 483;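 active = visual image review flags a hit and inhibition of aggregation exceeds 20%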;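 also: compound exposure lasted 3 days before fixation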;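 as to nuclei count: percent of the per-plate median nuclei count of sample wells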); conditions: exon1htt(103Q)mCFP cell line, aggregate imaging, at 2 µM; inhibition of aggregation: stronger effect = higher value; nuclei count: measured here: cell count, toxicity
[3] = inhibitors of E-selectin induction by TNFa, primary screen, imaging, HUVEC, immunofluorescence, MLSMR starter and 10KST1 sets (AID 487;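 active = visually confirmed hit in the image check and inhibition above 20%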;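 as to inhibition: signal is fraction of cell area covered by stained E-selectin grains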;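 as to nuclei count: 100% = median nuclei count of all wells on the same plate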); conditions: HUVEC TNFalpha-induced E-selectin immunofluorescence imaging, at 2 µM; inhibition: stronger effect = higher value; nuclei count: measured here: cell number, toxicity
[4] = molecular target: Voltage-gated potassium channel subunit beta-2 (Rattus norvegicus) (UniProt P62483); assay: KvBeta enzyme negative modulators, primary screen, biochemical, NADPH fluorescence (AID 622;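 active = fluorescence slope higher than the sample average by over 3 SD, cut at about -0.22 in these data, passing the limit was not always enough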;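 also: slope of raw intensity against log time taken from 70 to 1610 s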); conditions: recombinant KvBeta, 4-cyanobenzaldehyde reduction, at 10 µM, stronger effect = higher value
[5] = molecular target: Voltage-gated potassium channel subunit beta-2 (Rattus norvegicus) (UniProt P62483); assay: KvBeta positive modulators, primary screen, biochemical, NADPH fluorescence (AID 623;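 active = NADPH fluorescence slope more negative than the mean of all samples by about 3 SD, 99.7% confidence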;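 also: fluorescence intensity change per second fitted from 20 to 320 s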); conditions: Recombinant KvBeta, NADPH fluorescence decrease slope, 10 min; at 10 µM; stronger effect = lower value
[6] = molecular target: Muscarinic acetylcholine receptor M4 (Homo sapiens) (UniProt P08173); assay: compounds altering M4/GIRK thallium flux, either direction, primary screen, M4 allosteric agonist project, cell-based, HEK293 M4/GIRK, BTC-AM (AID 625); conditions: at 10 µM, actives lie on both sides;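 also: thallium influx through GIRK channels coupled to M4 in HEK293 cells with BTC-AM dye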
Outline: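 System: HEK293 cells with M4 receptor and GIRK channels | Incubation: Cells overnight at 37 °C, BTC-AM loading 1 h, reads 2 min total | Technique: Kinetic BTC-AM fluorescence sampled at 1 Hz, 10 s pre-addition baseline | Measure: Post-addition slope, 15–24 s, of baseline-normalized fluorescence | Control set: Carbachol positive, DMSO negative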

[7] = inhibitors of Sendai virus-induced IRF3 signaling, primary screen, TLR/RLR signaling modifier project, cell-based, Sendai virus stimulus, luciferase, 10K MLSCN set (AID 602276;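 active = inhibition at or above 50% at 10 µM; inactive = inhibition below 50%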;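 also: firefly luciferase from ISG56 promoter only with Renilla not read in this screen; 0% = Sendai virus plus DMSO and 100% = medium plus DMSO without virus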); conditions: HEK293 RL24 IRF3 luciferase reporter, at 10 µM, stronger effect = higher value
[8] = inhibitors of poly I:C-induced TLR3 signaling, primary screen, cell-based, poly I:C stimulus, luciferase, 10K MLSCN set (AID 602277;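 active = inhibition of the reporter signal at or above 50%; inactive = inhibition below 50%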); conditions: HEK293-TLR3 RL24 IRF3 luciferase reporter, at 10 µM, stronger effect = higher value

Voltage-gated potassium channel subunit beta-2 (Rattus norvegicus), sequence (P62483 whole entry, looked up): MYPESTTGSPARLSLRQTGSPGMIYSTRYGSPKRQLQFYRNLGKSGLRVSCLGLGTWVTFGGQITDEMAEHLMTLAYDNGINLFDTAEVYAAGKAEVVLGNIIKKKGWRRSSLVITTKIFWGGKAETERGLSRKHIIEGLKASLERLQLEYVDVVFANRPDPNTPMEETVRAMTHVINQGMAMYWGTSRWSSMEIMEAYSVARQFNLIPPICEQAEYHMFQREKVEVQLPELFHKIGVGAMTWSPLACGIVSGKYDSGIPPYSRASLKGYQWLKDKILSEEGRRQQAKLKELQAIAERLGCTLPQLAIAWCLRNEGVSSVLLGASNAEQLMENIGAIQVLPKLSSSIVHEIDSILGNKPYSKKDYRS
Muscarinic acetylcholine receptor M4 (Homo sapiens), sequence (P08173 whole entry, looked up): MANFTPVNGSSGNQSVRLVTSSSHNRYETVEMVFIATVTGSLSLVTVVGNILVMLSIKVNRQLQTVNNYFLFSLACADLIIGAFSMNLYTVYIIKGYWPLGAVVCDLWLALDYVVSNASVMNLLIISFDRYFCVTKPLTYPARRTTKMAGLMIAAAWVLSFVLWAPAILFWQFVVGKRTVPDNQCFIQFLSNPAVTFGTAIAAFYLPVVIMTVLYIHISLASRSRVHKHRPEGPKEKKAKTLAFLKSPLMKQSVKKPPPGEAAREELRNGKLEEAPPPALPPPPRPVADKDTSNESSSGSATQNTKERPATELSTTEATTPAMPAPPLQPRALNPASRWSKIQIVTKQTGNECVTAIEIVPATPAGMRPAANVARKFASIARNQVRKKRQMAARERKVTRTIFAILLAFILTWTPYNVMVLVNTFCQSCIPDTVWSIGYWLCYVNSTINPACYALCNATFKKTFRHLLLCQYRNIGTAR

For `O=C(CCN1CCN(CCO)CC1)Nc1ccc(OCc2ccccc2)cc1`, the cell count [1] was 278, the inhibition [1] was 4.8% (inactive) and the inhibition of aggregation [2] was -5.1% (inactive). For the same compound, the nuclei count [2] was 98.3%, the inhibition [3] was -29.4% (inactive) and the nuclei count [3] was 105%. For the same compound, the fluorescence slope [4] was -0.584 (inactive), the NADPH fluorescence slope [5] was -2.1e-05 (inactive) and the fluorescence slope [6] was 0.00748 (inactive). For the same compound, the inhibition [7] was -11.3% (inactive) and the inhibition [8] was 0.289% (inactive).
With `Cn1c(SCc2ccc3c(c2)OCO3)nnc1-c1ccccc1` the cell count [1] was 344, the inhibition [1] was 9.8% (inactive) and the inhibition of aggregation [2] was 15.3% (inactive). For the same compound, the nuclei count [2] was 93.9%, the inhibition [3] was -72.5% (inactive) and the nuclei count [3] was 126%. For the same compound, the fluorescence slope [4] was -0.526 (inactive), the NADPH fluorescence slope [5] was 4.8e-05 (inactive) and the fluorescence slope [6] was 0.00602 (inactive). For the same compound, the inhibition [7] was -9.99% (inactive) and the inhibition [8] was -38.3% (inactive).
In the case of `O=C(NCc1cccs1)C(Cc1ccccc1)NS(=O)(=O)c1cccs1` (centres undefined), the cell count [1] is reported as 469, the inhibition [1] is reported as -1.7% (inactive) and the inhibition of aggregation [2] is reported as 0% (inactive). For the same compound, the nuclei count [2] was 108%, the inhibition [3] was -26.1% (inactive) and the nuclei count [3] was 111%. For the same compound, the fluorescence slope [4] was -0.437 (inactive), the NADPH fluorescence slope [5] was -0.000238 (active) and the fluorescence slope [6] was 0.00454 (inactive). The inhibition [7] was 14.7% (inactive) and the inhibition [8] was 15.2% (inactive).
In the case of `CCOC(=O)CSc1nnc(-c2ccc(S(=O)(=O)N3CCOCC3)cc2)n1-c1ccccc1`, the cell count [1] is reported as 193, the inhibition [1] is reported as -21.3% (inactive) and the inhibition of aggregation [2] is reported as -7.9% (inactive). For the same compound, the nuclei count [2] was 88.6%, the inhibition [3] was -19.3% (inactive) and the nuclei count [3] was 94.3%. For the same compound, the fluorescence slope [4] was -0.486 (inactive), the NADPH fluorescence slope [5] was -3.1e-05 (inactive) and the fluorescence slope [6] was 0.00502 (inactive). The inhibition [7] was 10.2% (inactive) and the inhibition [8] was 17.7% (inactive).
In the case of `COc1ccc(CC(=O)Nc2ccc(-c3nnc(-c4ccc(C)cc4)o3)cc2)cc1`, the cell count [1] is reported as 411, the inhibition [1] is reported as 0.5% (inactive) and the inhibition of aggregation [2] is reported as -17.7% (inactive). The nuclei count [2] was 102%, the inhibition [3] was -101% (inactive) and the nuclei count [3] was 109%. The fluorescence slope [4] was -0.454 (inactive), the NADPH fluorescence slope [5] was -9.3e-06 (inactive) and the fluorescence slope [6] was 0.0071 (inactive). For the same compound, the inhibition [7] was 8.75% (inactive) and the inhibition [8] was 18.4% (inactive).
In the case of `C[C@H](NC(=O)OC(C)(C)C)C(=O)NCC1CCC(C(=O)O)CC1` (some centres undefined), the cell count [1] is reported as 376, the inhibition [1] is reported as -1.1% (inactive) and the inhibition of aggregation [2] is reported as 4% (inactive). For the same compound, the nuclei count [2] was 103%, the inhibition [3] was -23.6% (inactive) and the nuclei count [3] was 101%. The fluorescence slope [4] was -0.536 (inactive), the NADPH fluorescence slope [5] was 1.9e-05 (inactive) and the fluorescence slope [6] was 0.00501 (inactive). For the same compound, the inhibition [7] was 16.6% (inactive) and the inhibition [8] was 21.3% (inactive).
For `Oc1ccccc1C1=Nc2nc3ccccc3n2C(c2ccccc2)C1` (centres undefined), the cell count [1] was 579, the inhibition [1] was 6.8% (inactive) and the inhibition of aggregation [2] was 3.6% (inactive). For the same compound, the nuclei count [2] was 107%, the inhibition [3] was -49.5% (inactive) and the nuclei count [3] was 102%. For the same compound, the fluorescence slope [4] was -0.539 (inactive), the NADPH fluorescence slope [5] was -7.3e-05 (inactive) and the fluorescence slope [6] was 0.00255 (inactive). For the same compound, the inhibition [7] was -38.4% (inactive) and the inhibition [8] was -68.7% (inactive).
In the case of `CC(=O)NCCn1ccc2ccccc21`, the cell count [1] is reported as 272, the inhibition [1] is reported as 14.1% (inactive) and the inhibition of aggregation [2] is reported as 17.6% (inactive). The nuclei count [2] was 93%, the inhibition [3] was -55.1% (inactive) and the nuclei count [3] was 99.6%. The fluorescence slope [4] was -0.518 (inactive), the NADPH fluorescence slope [5] was 0.000103 (inactive) and the fluorescence slope [6] was 0.00841 (inactive). For the same compound, the inhibition [7] was 16.6% (inactive) and the inhibition [8] was 20.7% (inactive).
With `CCS(=O)(=O)Nc1ccc(C(=O)CC2(O)C(=O)Nc3ccccc32)cc1` (centres undefined) the cell count [1] was 602, the inhibition [1] was -11.9% (inactive) and the inhibition of aggregation [2] was -19.6% (inactive). The nuclei count [2] was 110%, the inhibition [3] was 11.8% (inactive) and the nuclei count [3] was 107%. The fluorescence slope [4] was -0.521 (inactive), the NADPH fluorescence slope [5] was 0.000137 (inactive) and the fluorescence slope [6] was 0.00663 (inactive). The inhibition [7] was 14.3% (inactive) and the inhibition [8] was 18.7% (inactive).
In the case of `Cc1cc(C)c2c(n1)nn1c(N3CCN(c4ccccc4C)CC3)cc(C)nc21`, the cell count [1] is reported as 420, the inhibition [1] is reported as -11.8% (inactive) and the inhibition of aggregation [2] is reported as -116% (inactive). For the same compound, the nuclei count [2] was 81%, the inhibition [3] was -52.8% (inactive) and the nuclei count [3] was 110%. The fluorescence slope [4] was -0.447 (inactive), the NADPH fluorescence slope [5] was 1.5e-05 (inactive) and the fluorescence slope [6] was 0.00576 (inactive). For the same compound, the inhibition [7] was -4.5% (inactive) and the inhibition [8] was -6.94% (inactive).
For `CCOC(=O)C(C)Sc1nc2c(cnn2-c2ccc(C)cc2)c(=O)[nH]1` (centres undefined), the cell count [1] was 239, the inhibition [1] was -1.3% (inactive) and the inhibition of aggregation [2] was 6.8% (inactive). For the same compound, the nuclei count [2] was 102%, the inhibition [3] was 11.9% (inactive) and the nuclei count [3] was 110%. The fluorescence slope [4] was -0.503 (inactive), the NADPH fluorescence slope [5] was 8.8e-05 (inactive) and the fluorescence slope [6] was 0.00678 (inactive). The inhibition [7] was 6.58% (inactive) and the inhibition [8] was 8.01% (inactive).
In the case of `Nc1nc2sc3c(c2c(=O)s1)CCCC3`, the cell count [1] is reported as 194, the inhibition [1] is reported as 0.2% (inactive) and the inhibition of aggregation [2] is reported as -15.1% (inactive). The nuclei count [2] was 55.3%, the inhibition [3] was 18.8% (inactive) and the nuclei count [3] was 90.7%. For the same compound, the fluorescence slope [4] was -0.525 (inactive), the NADPH fluorescence slope [5] was -0.0002 (inactive) and the fluorescence slope [6] was 0.00365 (inactive). The inhibition [7] was -10.3% (inactive) and the inhibition [8] was -23.7% (inactive).
For `C=C(C)Cn1c(CCNC(=O)CC)nc2ccccc21`, the cell count [1] was 494, the inhibition [1] was -28.5% (inactive) and the inhibition of aggregation [2] was 1.3% (inactive). For the same compound, the nuclei count [2] was 101%, the inhibition [3] was -107% (inactive) and the nuclei count [3] was 112%. For the same compound, the fluorescence slope [4] was -0.433 (inactive), the NADPH fluorescence slope [5] was -6.1e-05 (inactive) and the fluorescence slope [6] was 0.00575 (inactive). The inhibition [7] was 9.76% (inactive) and the inhibition [8] was 14.1% (inactive).
For `COCCN(C(=O)Cn1nnc2ccccc21)C(C(=O)NC1CCCC1)c1cc(OC)ccc1OC` (centres undefined), the cell count [1] was 323, the inhibition [1] was 9% (inactive) and the inhibition of aggregation [2] was 7.8% (inactive). The nuclei count [2] was 105%, the inhibition [3] was -246% (inactive) and the nuclei count [3] was 112%. The fluorescence slope [4] was -0.491 (inactive), the NADPH fluorescence slope [5] was 0.0001 (inactive) and the fluorescence slope [6] was 0.00575 (inactive). The inhibition [7] was 2.22% (inactive) and the inhibition [8] was 8.36% (inactive).

Reference: PubChem BioAssay
